# PMC5598257 (Toxicology Reports, 2015)
# How the values were obtained:
# Stability = format: physicochemical; conditions: for Rate constants, K (×10^4): hydrolysis in phosphate buffer (D2O), pseudo-first-order
# Summary of the method: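 DMPC was sonicated in D2O phosphate buffer (pH 5.0–8.0) at 30% power for 5 min, 10 s on/off. To 800 μl of buffer with or without vesicles (compound:DMPC 1:5), 15 μl of a 0.337 M CDCl3 stock of test compound was added. 1H NMR ran at 25 °C, 128 scans, 2 s relaxation delay, integrating the C6H signal. Single-point runs. Pseudo-first-order rate constants; inhibition ratio is K without/with DMPC.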
# [1] = system: MDA-MB-435s (human melanoma); assay: In vitro cytotoxicity assay; format: cell-based; conditions: MDA-MB-435s cells, 72 h, MTT
# Summary of the method: (§1)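 Cells were grown in DMEM with 10% FBS and seeded at 1–2 × 10^4 per well, depending on the line. Test compound (free, or co-evaporated with DMPC 1:5 from chloroform) was added at once at 250, 50, 10, 2, 0.4 and 0.08 μM. Incubation ran 72 h at 37 °C, 5% CO2. Survival was read by MTT at OD 540 nm. Buffer-treated controls were on a separate plate. Triplicate runs; IC50 by curve fitting.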
# [2] = system: MCF-7 (human breast adenocarcinoma, estrogen-positive); assay: In vitro cytotoxicity assay; format: cell-based; conditions: MCF-7 cells, 72 h, MTT
# Summary of the method: as §1
# H9C2 (rat myocardium) = assay: In vitro cytotoxicity assay; format: cell-based; conditions: H9C2 normal cells, 72 h, MTT
# Summary of the method: as §1
# [3] = aqueous solutions, base catalyzed hydrolysis to 5-fluorouracil; cited from earlier work
# C6 (rat glial tumor) = assay: In vitro cytotoxicity assay; format: cell-based; conditions: C6 cells, 72 h, MTT
# Summary of the method: as §1
# [4] = system: SH-SY-5Y (human neuroblastoma); assay: In vitro cytotoxicity assay; format: cell-based; conditions: SH-SY-5Y cells, 72 h, MTT
# Summary of the method: as §1
SMILES,"Rate constants, K (×10^4) (Stability; pH 5.0, 25 °C)","Rate constants, K (×10^4) (Stability; pH 6.0, 25 °C)","Rate constants, K (×10^4) (Stability; pH 7.0, 25 °C)","Rate constants, K (×10^4) (Stability; pH 8.0, 25 °C)","Inhibition ratio, K1/K3 (Stability; pH 8.0, K of 1 alone over K of 1 with DMPC (3))","Time practically kept unharmed (Stability; phosphate buffer pH 5, without DMPC)","Time degradation completely prevented (Stability; with 2 (DMPC, 1:5), phosphate buffer, at decreasing pH)","IC50, concentration providing 50% cell killing effect [1]","IC50, concentration providing 50% cell killing effect [2]","IC50, concentration providing 50% cell killing effect (H9C2 (rat myocardium))",pH of highest stability [3],"IC50, concentration providing 50% cell killing effect (C6 (rat glial tumor))","IC50, concentration providing 50% cell killing effect [4]"
"CCCCCCNC(=O)n1cc(F)c(=O)[nH]c1=O [compound 1, 1-hexylcarbamoyl-5-fluorouracil]",0 ×10^4,0.17 ×10^4,0.54 ×10^4,0.70 ×10^4,over 7,more than 14 h,≥ 2 days,no activity in vitro,no activity in vitro,not cardiotoxic,~4,–,–
"CCCCCCCCCCCCCC(=O)OC[C@H](COP(=O)([O-])OCC[N+](C)(C)C)OC(=O)CCCCCCCCCCCCC [compound 2, 1,2-dimyristoyl-sn-glycero-3-phosphocholine]",–,–,–,–,–,–,–,–,–,–,–,no cytotoxic effect,no cytotoxic effect
